Data from ChEMBL document CHEMBL4765483 (J Med Chem, 2021).

How the values were obtained:
Settings in all cases: Cell membrane
[1] = biological target: Adenosine receptor A2a (Homo sapiens) (UniProt P29274); assay: Displacement of [3H]ZM2421385 from adenosine A2A receptor expressed in human HeLa cell membranes at 1 uM incubated for 30 mins by scintillation counting method
[2] = biological target: T1, Adenosine receptor A1 (Homo sapiens) (UniProt P30542); assay: Displacement of [3H]DPCPX from human adenosine A1 receptor expressed in CHO cell membranes at 1 uM incubated for 60 mins by scintillation counting method
T1 sequence (whole entry): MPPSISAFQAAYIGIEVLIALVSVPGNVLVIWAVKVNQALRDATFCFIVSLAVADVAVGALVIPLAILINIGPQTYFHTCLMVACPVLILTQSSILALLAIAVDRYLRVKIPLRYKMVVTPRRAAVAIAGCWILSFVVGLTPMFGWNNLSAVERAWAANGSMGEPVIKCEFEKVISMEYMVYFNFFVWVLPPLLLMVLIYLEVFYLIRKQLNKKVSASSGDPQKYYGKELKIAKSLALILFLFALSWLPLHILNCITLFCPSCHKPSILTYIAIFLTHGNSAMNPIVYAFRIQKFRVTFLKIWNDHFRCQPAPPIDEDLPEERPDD

[3] = biological target: T2, Adenosine receptor A2b (Homo sapiens) (UniProt P29275); assay: Displacement of [3H]DPCPX from human adenosine A2B receptor expressed in HEK293 cell membranes at 1 uM incubated for 30 mins by scintillation counting method
T2 sequence (whole entry): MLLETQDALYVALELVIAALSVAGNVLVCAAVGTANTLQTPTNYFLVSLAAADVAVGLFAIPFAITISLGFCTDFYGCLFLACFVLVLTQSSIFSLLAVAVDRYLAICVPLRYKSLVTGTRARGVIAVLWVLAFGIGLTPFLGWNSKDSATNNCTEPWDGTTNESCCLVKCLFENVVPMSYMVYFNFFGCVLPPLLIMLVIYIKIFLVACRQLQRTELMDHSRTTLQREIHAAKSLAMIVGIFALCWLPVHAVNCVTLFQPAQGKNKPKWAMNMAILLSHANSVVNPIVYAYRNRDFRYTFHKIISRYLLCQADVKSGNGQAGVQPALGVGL

[4] = biological target: T3, Adenosine receptor A3 (Homo sapiens) (UniProt P0DMS8); assay: Displacement of [3H]NECA from adenosine A3 receptor expressed in human HeLa cell membranes at 1 uM incubated for 180 mins by scintillation counting method
T3 sequence (whole entry): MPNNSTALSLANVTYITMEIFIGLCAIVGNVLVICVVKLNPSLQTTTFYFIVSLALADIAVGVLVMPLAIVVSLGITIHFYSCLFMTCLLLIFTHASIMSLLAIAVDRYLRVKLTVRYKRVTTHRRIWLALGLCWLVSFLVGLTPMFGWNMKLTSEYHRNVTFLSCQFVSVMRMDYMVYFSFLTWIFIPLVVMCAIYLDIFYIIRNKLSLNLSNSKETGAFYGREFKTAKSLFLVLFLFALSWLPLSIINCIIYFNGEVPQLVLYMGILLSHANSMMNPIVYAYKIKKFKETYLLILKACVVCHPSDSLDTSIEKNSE
Procedure, shortened: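 hA3AR in HeLa membranes (3 pmol/mg protein) with 10 nM [3H]NECA (KD 8.7 nM); nonspecific binding with 100 μM R-PIA; incubated 180 min at 25 °C, washed, filtered, radioactivity counted.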

Sequence of Adenosine receptor A2a (Homo sapiens) (P29274 whole entry): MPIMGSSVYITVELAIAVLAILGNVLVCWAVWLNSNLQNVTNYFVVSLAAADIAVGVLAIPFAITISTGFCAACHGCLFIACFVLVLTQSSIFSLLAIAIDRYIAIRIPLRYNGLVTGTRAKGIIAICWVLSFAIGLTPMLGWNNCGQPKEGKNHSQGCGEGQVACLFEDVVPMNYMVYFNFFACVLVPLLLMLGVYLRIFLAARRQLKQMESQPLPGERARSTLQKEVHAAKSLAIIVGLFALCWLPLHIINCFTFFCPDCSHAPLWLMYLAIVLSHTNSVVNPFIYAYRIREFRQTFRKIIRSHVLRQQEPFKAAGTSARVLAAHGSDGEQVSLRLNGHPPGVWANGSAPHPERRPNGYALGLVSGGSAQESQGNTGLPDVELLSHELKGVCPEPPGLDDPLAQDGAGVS

SMILES | inhibition [1] [%] | inhibition [2] [%] | inhibition [3] [%] | inhibition [4] [%] | inhibition ([3]; filed as antagonist) [%]
CC(=O)C1=C(C)NC(=O)NC1c1cccs1 (racemic) | 2 | 11 | 2 | 3 | 
CC(=O)C1=C(C)NC(=O)NC1c1ccoc1 (racemic) | 1 | 6 | 15 | 2 | 
CC(=O)C1=C(C)NC(=O)NC1c1ccsc1 (racemic) | 1 | 9 | 24 | 1 | 
CC1=C(C(=O)C2CC2)C(c2cccs2)NC(=O)N1 (racemic) | 1 | 1 | 1 | 15 | 
CC1=C(C(=O)C2CC2)C(c2ccoc2)NC(=O)N1 (racemic) | 1 | 1 | 10 | 16 | 
CC1=C(C(=O)C2CC2)C(c2ccsc2)NC(=O)N1 (racemic) | 4 | 2 | 1 | 1 | 
CC1=C(C(=O)CC(C)C)C(c2cccs2)NC(=O)N1 (racemic) | 1 | 19 |  | 18 | 43
CC1=C(C(=O)NC(C)C)C(c2ccco2)NC(=O)N1 (racemic) | 1 | 3 | 2 | 4 | 
CC1=C(C(=O)NC(C)C)C(c2cccs2)NC(=O)N1 (racemic) | 22 | 2 |  | 1 | 40
CC1=C(C(=O)NC(C)C)C(c2ccoc2)NC(=O)N1 (racemic) | 1 | 1 | 3 | 3 | 
CC1=C(C(=O)NC(C)C)C(c2ccsc2)NC(=O)N1 (racemic) | 1 | 8 | 3 | 1 | 
CC1=C(C(=O)OC(C)(C)C)C(c2ccsc2)NC(=O)N1C (racemic) | 1 | 18 | 35 | 14 | 
CC1=C(C(=O)OCC(C)C)C(c2ccsc2)NC(=O)N1C (racemic) | 2 | 8 | 1 | 4 | 
CC1=C(C(=O)SC(C)C)C(c2ccco2)NC(=O)N1 (racemic) | 2 | 5 | 22 | 1 | 
CC1=C(C(=O)SC(C)C)C(c2cccs2)NC(=O)N1 (racemic) | 1 | 1 | 1 | 1 | 
CC1=C(C(=O)SC(C)C)C(c2ccsc2)NC(=O)N1 (racemic) | 2 | 24 | 14 | 1 | 
CC1=C(C(N)=O)C(c2cccs2)NC(=O)N1 (racemic) | 1 | 2 | 3 | 1 | 
CC1=C(C(N)=O)C(c2ccoc2)NC(=O)N1 (racemic) | 3 | 1 | 6 | 2 | 
CC1=C(C(N)=O)C(c2ccsc2)NC(=O)N1 (racemic) | 18 | 2 | 1 | 1 | 
CC1=C(c2ncc(C)o2)C(c2cccs2)NC(=O)N1 (racemic) | 7 | 21 |  | 1 | 45
CCC(CC)OC(=O)C1=C(C)NC(=O)NC1c1ccco1 (racemic) | 3 | 2 | 35 | 1 | 

SMILES | inhibition [1] [%] | inhibition [2] [%] | inhibition [3] [%] | inhibition [4] [%] | inhibition ([3]; filed as antagonist) [%]
CCCC(=O)C1=C(C)NC(=O)NC1c1cccs1 (racemic) | 23 | 2 | 9 | 2 | 
CCCC(=O)C1=C(C)NC(=O)NC1c1ccoc1 (racemic) | 2 | 1 | 22 | 2 | 
CCCC(=O)C1=C(C)NC(=O)NC1c1ccsc1 (racemic) | 11 | 6 | 9 | 1 | 
CCCOC(=O)C1=C(C)N(C)C(=O)NC1c1ccsc1 (racemic) | 3 | 2 | 1 | 11 | 
CCN(CC)C(=O)C1=C(C)NC(=O)NC1c1ccco1 (racemic) | 9 | 11 | 31 | 19 | 
CCN(CC)C(=O)C1=C(C)NC(=O)NC1c1cccs1 (racemic) | 15 | 13 | 22 | 31 | 
CCN(CC)C(=O)C1=C(C)NC(=O)NC1c1ccoc1 (racemic) | 6 | 15 | 12 | 37 | 
CCN(CC)C(=O)C1=C(C)NC(=O)NC1c1ccsc1 (racemic) | 9 | 11 | 11 | 35 | 
CCNC(=O)C1=C(C)NC(=O)NC1c1ccco1 (racemic) | 1 | 2 | 1 | 3 | 
CCNC(=O)C1=C(C)NC(=O)NC1c1cccs1 (racemic) | 1 | 1 | 1 | 4 | 
CCNC(=O)C1=C(C)NC(=O)NC1c1ccoc1 (racemic) | 2 | 1 | 2 | 1 | 
CCNC(=O)C1=C(C)NC(=O)NC1c1ccsc1 (racemic) | 17 | 3 | 1 | 1 | 
CCOP(=O)(OCC)C1=C(C)NC(=O)NC1c1ccco1 (racemic) | 4 | 3 | 2 | 4 | 
CCOP(=O)(OCC)C1=C(C)NC(=O)NC1c1cccs1 (racemic) | 5 | 2 | 7 | 5 | 
CCOP(=O)(OCC)C1=C(C)NC(=O)NC1c1ccoc1 (racemic) | 8 | 1 | 3 | 2 | 
CCOP(=O)(OCC)C1=C(C)NC(=O)NC1c1ccsc1 (racemic) | 3 | 4 | 1 | 1 | 
CCSC(=O)C1=C(C)NC(=O)NC1c1ccco1 (racemic) | 2 | 6 | 29 | 14 | 
CCSC(=O)C1=C(C)NC(=O)NC1c1cccs1 (racemic) | 8 | 6 | 1 | 1 | 
CCSC(=O)C1=C(C)NC(=O)NC1c1ccoc1 (racemic) | 1 | 3 | 1 | 1 | 
CCSC(=O)C1=C(C)NC(=O)NC1c1ccsc1 (racemic) | 1 | 11 | 17 | 2 | 
COC(=O)C1=C(C)N(C)C(=O)NC1c1ccsc1 (racemic) | 13 | 24 | 26 | 22 | 
